From ChEMBL document CHEMBL2021823, “Antiproliferative acetogenins from a Uvaria sp. from the Madagascar dry forest” (J Nat Prod, 2012)

Key:
[1] = system: A2780; experiment: Antiproliferative activity against human A2780 cells after 2 days by Alamar blue assay; settings: A2780, 48 h
[2] = system: A2058; experiment: Antiproliferative activity against human A2058 cells after 96 hrs by CellTiter-Glo assay; assay type: functional, cell-based; settings: A2058, 96 h
Procedure, shortened: (§1)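 A2058 melanoma and H522 lung cancer cell lines, run at Eisai by procedures similar to those used for the H460 line; activity reported as IC50.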

[3] = system: NCI-H522; experiment: Antiproliferative activity against human NCI-H522 cells after 96 hrs by CellTiter-Glo assay; assay type: functional, cell-based; settings: NCI-H522, 96 h; procedure, shortened: as §1

SMILES	IC50 [1]	IC50 [2]	IC50 [3]
CCCCCCCCCCCCC[C@H](O)[C@@H]1CC[C@@H]([C@H]2CC[C@H]([C@@H](O)CCCC(O)CCCCCC3=C[C@H](C)OC3=O)O2)O1 (relative stereo)	6.4 µM	6.6 µM	< 10 µM
CCCCCCCCCCC[C@H](O)[C@@H]1CC[C@@H]([C@H]2CC[C@H]([C@@H](O)CCCCCCCC[C@H](O)CCC3=C[C@H](C)OC3=O)O2)O1 (relative stereo)	8.8 µM	7.2 µM	< 10 µM
